Shown are actives, neighbours in structure and some others; about 3.9% of the full set was active somewhere.
HTR2A ag – mouse Htr2a agonists via beta-arrestin recruitment, primary screen, cell-based, luminescence; hit rate 0.66% among 360,000; 5-hydroxytryptamine receptor 2A (Mus musculus), P35363; CHO-K1 mHTR2A beta-arrestin complementation; percent of 30 µM serotonin response; activation, % at 7.6 µM; AID 624169, 2012;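 active = activation above a run cutoff, the mean activation of all tested compounds plus 3 SD, cut at about 14% in these data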;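 also: 0% = plate median of compound wells and 100% = 30 µM serotonin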
Target sequence (P35363 whole entry, looked up): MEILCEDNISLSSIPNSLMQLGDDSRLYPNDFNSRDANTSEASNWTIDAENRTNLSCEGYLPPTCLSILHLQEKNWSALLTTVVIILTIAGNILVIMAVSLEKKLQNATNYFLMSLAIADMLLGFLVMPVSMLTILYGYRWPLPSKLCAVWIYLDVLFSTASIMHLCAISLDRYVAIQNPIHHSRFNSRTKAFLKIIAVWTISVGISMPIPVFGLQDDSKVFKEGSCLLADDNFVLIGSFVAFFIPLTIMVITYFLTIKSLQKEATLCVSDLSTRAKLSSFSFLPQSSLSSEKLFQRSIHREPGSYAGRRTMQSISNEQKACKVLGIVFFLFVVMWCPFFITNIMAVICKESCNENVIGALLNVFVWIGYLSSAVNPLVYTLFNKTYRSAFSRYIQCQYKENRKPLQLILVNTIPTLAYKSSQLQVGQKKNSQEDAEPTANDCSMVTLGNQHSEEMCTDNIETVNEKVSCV
CHRM1 antagonist – human M1 muscarinic receptor antagonists, primary screen, CHO-K1 cells, Fluo-8 calcium fluorescence, 1536-well; Muscarinic acetylcholine receptor M1 (Homo sapiens), P11229; CHO-K1 hM1, ACh EC80 antagonist; inhibition, % at 3 µM; hit rate 1.3% among 360,000; AID 588852, 2011;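 active = percent inhibition above its own plate's cutoff, namely the mean of that plate's compound wells plus 3 SD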;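 also: peak over basal fluorescence ratio during 140 s after agonist addition; 0% = ACh EC80 plus DMSO and 100% = DMSO alone without agonist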
M1 PAM – human M1 muscarinic receptor positive allosteric modulators, primary screen, CHO-K1 cells, Fluo-8 calcium fluorescence, 1536-well; Muscarinic acetylcholine receptor M1 (Homo sapiens), P11229; CHO-K1 hM1, ACh EC20; 0% = ACh EC20, 100% = maximal ACh; activation, % at 3 µM; hit rate 0.088% among 360,000; in the data active = activation above about 19%, passing the limit was not always enough
TAAR1 antagonist – human TAAR1 antagonists, primary screen, Fluo-8 calcium fluorescence, CHO RD-HGA16 cells; Trace amine-associated receptor 1 (Homo sapiens), Q96RJ0; antagonist; inhibition, % at 3 µM; hit rate 1.5% among 360,000; AID 624466, 2012;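 active = inhibition above a per-plate cutoff, the mean inhibition of test compounds on that plate plus 3 SD, cut at about 49% in these data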;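 also: 0% = DMSO plus EC80 beta-PEA response and 100% = DMSO alone without agonist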
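Test system – hTAAR1-expressing CHO RD-HGA16 cells, Gα16-coupled · Also added – β-PEA at EC80 concentration, post-compound challenge · Compound – 3 µM, single point · Incubation – dye loading 75 min at 37 °C, then 30 min room temperature · Measured by – Fluo-8 intracellular calcium dye fluorescence, real-time kinetic reads · Benchmarks – vehicle and agonist controls · Replicates – singlicate, one well per test compound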
TAAR1 ag – human TAAR1 agonists, primary screen, Fluo-8 calcium fluorescence, CHO RD-HGA16 cells | Trace amine-associated receptor 1 (Homo sapiens), Q96RJ0 | vehicle wells 0%, saturating PEA agonist 100% | activation, % at 3 µM | hit rate 0.99% among 360,000;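 active = activation above the mean activation of all test compounds in the run plus 3 SD, cut at about 38% in these data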
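Benchmarks: low control DMSO, high control PEA (EC100); System: CHO RD-HGA16 cells carrying human TAAR1 plus Gα16; Detection: Fluo-8 fluorescence, 5 s baseline then 140 s kinetic read; Schedule: 17-24 h plating, Fluo-8 75 min 37 °C, 30 min RT; Read-out basis: % activation from peak over basal fluorescence ratio, DMSO-to-PEA scaled.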
CHRM1 agonist – human M1 muscarinic receptor agonists, primary screen, Fluo-8 calcium fluorescence, CHO-K1 cells, HTS; Muscarinic acetylcholine receptor M1 (Homo sapiens), P11229; CHO-K1 hM1, agonist mode; 0% DMSO, 100% acetylcholine EC100; activation, % at 3 µM; hit rate 0.33% among 360,000; AID 588814, 2011;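 active = activation above the run's mean compound activation plus 3 SD, cut at about 16% in these data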;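 also: peak over basal fluorescence ratio within a 140 s kinetic read after compound addition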
TAAR1 nonsel count – nonselective antagonists in TAAR1 counter-screen cells, counter-screen for hTAAR1 antagonist project, cell-based, fluorescence, calcium | shares compounds with TAAR1 antagonist | counterscreen cell line, antagonist mode | inhibition, % at 3 µM | hit rate 77% among 2,400 | AID 651780, 2012; in the data active = inhibition above about 22%;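 also: CHO-Ga16 host cells stimulated with ATP at an EC80 level; 0% = agonist EC80 plus vehicle and 100% = vehicle without agonist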
TAAR1 ant conf – human TAAR1 antagonists, retest of hits, confirmation, cell-based, fluorescence; shares compounds with TAAR1 antagonist; TAAR1-expressing cells, fluorescence antagonist read-out; hit rate 40% among 2,400; AID 651785, 2012; inhibition, % at 3 µM; in the data active = inhibition above about 49%;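 also: CHO-Ga16 host cells challenged with agonist PEA near its EC80; 0% = agonist at EC80 plus vehicle and 100% = vehicle with no agonist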
Ga16 ag counter – calcium activation in Ga16-expressing cells, counter-screen for TAAR1 antagonist project, cell-based, fluorescence; activation, % at 3 µM; hit rate 18% among 2,400; agonist counterscreen; shares compounds with TAAR1 antagonist; in the data active = activation above about 12%;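 also: 0% = vehicle wells and 100% = saturating stimulus response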
TAAR1 ag counter – TAAR1 activation by candidate antagonists – cell-based, fluorescence, counter-screen for TAAR1 antagonist project; shares compounds with TAAR1 antagonist; hTAAR1 cell line, agonist mode; activation, % at 3 µM; hit rate 2% among 2,400; AID 651955, 2012; in the data active = activation above about 37%;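 also: CHO cells stably expressing TAAR1 with calcium dye readout; 0% = DMSO vehicle and 100% = full agonist response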
* marks the source's active call; other numbers are inactive results; x = not tested or not shown.

SMILES | HTR2A ag | CHRM1 antagonist | M1 PAM | TAAR1 antagonist | TAAR1 ag | CHRM1 agonist | TAAR1 nonsel count | TAAR1 ant conf | Ga16 ag counter | TAAR1 ag counter
COc1ccc(NC(=O)/C(C#N)=C/c2ccc(Sc3nncn3C)c([N+](=O)[O-])c2)cc1 | 1 | -1 | 12 | -5 | 0 | -1 | x | x | x | x
CN(C)S(=O)(=O)N1CCC(Oc2cccc(C(=O)NCCC3=CCCCC3)c2)CC1 | 0 | 20 | -16 | 81* | 13 | 3 | 43* | 60* | 13* | 8
Cc1ccc2nc(-c3cccc(SC4CCCCC4)c3)c(NCc3ccccc3)n2c1 | 0 | 18 | -4 | 84* | 8 | -5 | 37* | 61* | 4 | 8
CCCC(C(=O)NC1=NCCS1)c1ccccc1 (configuration not stated) | -3 | -16 | -3 | 9 | 9 | -6 | x | x | x | x
CCN=C1SC(C(=O)Nc2ccc(Cl)c(Cl)c2)CC(=O)N1CC (configuration not stated) | -5 | 7 | -5 | 80* | 28 | -1 | 44* | 66* | 13* | 15
Cc1ccccc1CN1C(=O)/C(=C\c2ccc(C(=O)NCCN3CCOCC3)cc2)Sc2ccccc21 | -12 | -1 | 4 | 53* | 31 | -1 | 26* | 37 | 11 | 33
COc1cccc(NC(=O)CN(C)C(=O)c2cc(-c3ccc(C)o3)nc3ccccc23)c1 | 1 | 30 | -10 | 61* | 20 | 0 | 32* | 52* | 8 | 7
NNc1nc(-c2ccccc2)c2cc(Cl)ccc2n1 | -5 | -3 | 2 | 18 | -1 | -6 | x | x | x | x
Cc1ccc(/C=C(\NC(=O)c2ccccc2)C(=O)NC(Cc2ccccc2)C(=O)O)cc1 (configuration not stated) | 4 | -6 | 9 | -21 | -1 | -3 | x | x | x | x
O=C(NCCn1cc(SCc2ccc(F)cc2)c2ccccc21)c1c(F)cccc1F | -5 | 14 | -7 | 74* | 1 | -4 | 31* | 48 | 6 | 6
COc1ccc(/C=N/NC(=O)c2cccc(NC(=O)c3ccc(Cl)cc3)c2)c(OC)c1 | 0 | 20 | -19 | 57* | 4 | -5 | 29* | 48 | 5 | 4
O=C(/C=C/c1cccc(O)c1)c1ccc(N2CCOCC2)cc1 | 3 | -12 | 4 | 12 | 3 | -1 | x | x | x | x
C1CCC(c2nn3c(-c4n[nH]c5c4CCC5)nnc3s2)CC1 | 4 | 4 | 1 | -9 | -2 | -4 | x | x | x | x
CN1CCC(OC(=O)c2ccco2)CC1 | 0 | 27 | -17 | -12 | 3 | -8 | x | x | x | x
CC(C)(C)c1ccc(C(=O)Nc2ccc(NC(=O)c3ccco3)cc2)cc1 | 2 | 26 | -17 | 58* | 11 | -2 | 22* | 43 | 7 | 2
COc1ccc(C2=CC(=O)N(Nc3ccccc3)C2=O)cc1 | 1 | -2 | 12 | -3 | 33 | -2 | x | x | x | x
Cc1cc(C)c2nc(NNC(=O)c3cc(=O)c4ccccc4o3)sc2c1 | 0 | -3 | 1 | -22 | -2 | -3 | x | x | x | x
CCc1ccc(NC(=O)CSc2n[nH]c(=O)n2C2CC2)cc1 | 6 | -5 | 3 | -5 | 1 | -7 | x | x | x | x
CN(C(=O)c1cccc(NC(=O)Cc2ccc(NC(=O)C3CCN(C(=O)C4CCC4)CC3)cc2)c1)C1CCCCC1 | 9 | 11 | -7 | 4 | 3 | -7 | x | x | x | x
COc1ccccc1/C=C/C(=O)OCC(=O)Nc1c(C)nn(-c2ccccc2)c1C | 3 | 22 | -7 | 66* | 21 | 1 | 21* | 44 | 10 | 6
Cc1ccc2cc(C#N)c(N3CCN(C)CC3)nc2c1 | -1 | -5 | 5 | 1 | 18 | -3 | x | x | x | x
CSc1ncccc1C(=O)OCC(=O)N1CCCC1 | -10 | 2 | 2 | 101* | -3 | -3 | -4 | -12 | 8 | 3
N#Cc1nc(-c2ccco2)oc1N1CCCC1 | -1 | -10 | 8 | 0 | -2 | -4 | x | x | x | x
COc1cc(CN2CCN(CC#Cc3ccccc3)CC2CCO)cc(OC)c1 (configuration not stated) | -2 | -18 | 9 | -21 | 3 | -8 | x | x | x | x
COc1ccc(S(=O)(=O)N2CCN(C(=O)c3ccco3)CC2)c(C)c1C | -4 | -10 | 0 | 3 | 1 | 2 | x | x | x | x
SMILES | HTR2A ag | CHRM1 antagonist | M1 PAM | TAAR1 antagonist | TAAR1 ag | CHRM1 agonist | TAAR1 nonsel count | TAAR1 ant conf | Ga16 ag counter | TAAR1 ag counter
O=[N+]([O-])c1ccc(-c2c(-c3ccccc3)ncc3ccc(F)cc23)cc1 | -3 | 8 | -6 | 74* | 0 | -4 | 19 | 66* | -1 | -2
C(=N\Nc1nc(Nc2ccccc2)nc(Nc2ccccc2)n1)/c1cccnc1 | -7 | 17 | -18 | 57* | 9 | -8 | 25* | 46 | 5 | 1
CCN(CC)CCNc1c(C)cc(CO)c(Cl)c1C | 1 | -17 | 12 | -24 | 2 | -7 | x | x | x | x
Nc1ccc(CCNc2ncnc3c2ncn3[C@@H]2O[C@H](CO)[C@@H](O)[C@H]2O)cc1 | -2 | -28 | 6 | -3 | 0 | -2 | x | x | x | x
O=C(Cc1c[nH]c2ccccc12)Nc1ccc(Nc2cccnc2)c(-c2cc(F)cc(F)c2)c1 | x | x | x | 89* | 18 | x | 36* | 57* | 14* | 15
Cc1cnc(C(=O)OCC(=O)c2ccc[nH]2)cn1 | 0 | 8 | -4 | -8 | 4 | -1 | x | x | x | x
